In brackets after ≈: the same amount, converted by molar mass.
Assays:
Fusarium oxysporum [1] = assay: Antifungal activity against Fusarium oxysporum KACC 41083 assessed as inhibition of radial growth at 0.2 mg/disk incubated for 4 to 6 days by disk diffusion method; assay type: functional
In short: (§1)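 Disk diffusion on PDA in 9 cm dishes. Sample in DMSO at 40 mg/mL; paper disks loaded with 5 or 15 μL, dried, and set equidistantly. A 6 mm agar plug of the pathogen was placed upside down in the centre. Plates were incubated at 25 C for 4-6 days, until solvent-control growth reached the edge. % inhibition = radial growth versus control; triplicate plates; mean ± SD of three experiments.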

Fusarium oxysporum [2] = assay: Inhibition of spore germination of Fusarium oxysporum KACC 41083; assay type: functional, organism-based
In short: (§2)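 Glyceollins were tested at 10, 25, 50, 100, 250 and 500 μg/mL against a 1% DMSO control, with spore suspension at 1.0 × 10^8 spores/mL. 100 μL aliquots went on glass slides in triplicate and were kept in a moist chamber at 25 C for 24 h. Slides were fixed in lactophenol-cotton blue, about 200 spores were counted for germ tubes, and germination was expressed relative to control.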

Botrytis cinerea [3] = assay: Antifungal activity against Botryotinia fuckeliana KACC 40573 assessed as inhibition of radial growth at 0.6 mg/disk incubated for 4 to 6 days by disk diffusion method; assay type: functional; in short: as §1
Fusarium oxysporum [4] = assay: Inhibition of spore germination of Fusarium oxysporum KACC 41083 at 100 to 500 ug/mL; assay type: functional; in short: as §2
Sclerotinia sclerotiorum [5] = assay: Antifungal activity against Sclerotinia sclerotiorum KACC 41065 assessed as inhibition of radial growth at 0.6 mg/disk incubated for 4 to 6 days by disk diffusion method; assay type: functional; in short: as §1
Sclerotinia sclerotiorum [6] = assay: Inhibition of spore germination of Sclerotinia sclerotiorum KACC 41065 at 500 ug/mL; assay type: functional; in short: as §2
Sclerotinia sclerotiorum [7] = assay: Inhibition of spore germination of Sclerotinia sclerotiorum KACC 41065; assay type: functional, organism-based; in short: as §2
Botrytis cinerea [8] = assay: Antifungal activity against Botryotinia fuckeliana KACC 40573 measured 2 to 4 days post dose by two fold dilution method; assay type: functional
In short: (§3)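 Two-fold dilution MIC in potato dextrose broth tubes. The DMSO-dissolved sample was serially diluted to final 10, 25, 50, 100, 250, 500 and 750 μg/mL, then inoculated with 10 μL spore suspension (1 × 10^8 spores/mL, from 10-day cultures). Tubes were incubated 2-4 days at 28 C; the control tube held spores only. MIC was the lowest concentration with no visible growth.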

Botrytis cinerea [9] = assay: Inhibition of spore germination of Botryotinia fuckeliana KACC 40573; assay type: functional, organism-based; in short: as §2
Fusarium oxysporum [10] = assay: Antifungal activity against Fusarium oxysporum KACC 41083 measured 2 to 4 days post dose by two-fold dilution method; assay type: functional; in short: as §3
Phytophthora capsici [11] = assay: Inhibition of spore germination of Phytophthora capsici KACC 40157 at 25 ug/mL measured 4 hr post dose; assay type: functional; conditions: KACC 40157, 4 h
Phytophthora capsici [12] = assay: Inhibition of spore germination of Phytophthora capsici KACC 40157 at 100 ug/mL; assay type: functional
Phytophthora capsici [13] = assay: Antifungal activity against Phytophthora capsici KACC 40157 assessed as inhibition of radial growth at 0.6 mg/disk incubated for 4 to 6 days by disk diffusion method; assay type: functional; in short: as §1
Phytophthora capsici [14] = assay: Inhibition of spore germination of Phytophthora capsici KACC 40157 at 100 ug/mL measured 2 hr post dose; assay type: functional; conditions: KACC 40157, 2 h
Phytophthora capsici [15] = assay: Inhibition of spore germination of Phytophthora capsici KACC 40157 at 100 ug/mL measured 3 hr post dose; assay type: functional; conditions: KACC 40157, 3 h
Botrytis cinerea [16] = assay: Antifungal activity against Botryotinia fuckeliana KACC 40573 assessed as inhibition of radial growth at 0.2 mg/disk incubated for 4 to 6 days by disk diffusion method; assay type: functional; in short: as §1
Phytophthora capsici [17] = assay: Inhibition of spore germination of Phytophthora capsici KACC 40157 at 250 ug/mL; assay type: functional; in short: as §2
Botrytis cinerea [18] = assay: Inhibition of spore germination of Botryotinia fuckeliana KACC 40573 at 100 to 500 ug/mL; assay type: functional; in short: as §2
Sclerotinia sclerotiorum [19] = assay: Antifungal activity against Sclerotinia sclerotiorum KACC 41065 assessed as inhibition of radial growth at 0.2 mg/disk incubated for 4 to 6 days by disk diffusion method; assay type: functional; in short: as §1
Sclerotinia sclerotiorum [20] = assay: Antifungal activity against Sclerotinia sclerotiorum KACC 41065 measured 2 to 4 days post dose by two-fold dilution method; assay type: functional; in short: as §3
Phytophthora capsici [21] = assay: Antifungal activity against Phytophthora capsici KACC 40157 assessed as inhibition of radial growth at 0.2 mg/disk incubated for 4 to 6 days by disk diffusion method; assay type: functional; in short: as §1
Phytophthora capsici [22] = assay: Inhibition of spore germination of Phytophthora capsici KACC 40157; assay type: functional, organism-based; in short: as §2
Phytophthora capsici [23] = assay: Antifungal activity against Phytophthora capsici KACC 40157 measured 2 to 4 days post dose by two fold dilution method; assay type: functional; in short: as §3
Fusarium oxysporum [24] = assay: Antifungal activity against Fusarium oxysporum KACC 41083 assessed as inhibition of radial growth at 0.6 mg/disk incubated for 4 to 6 days by disk diffusion method; assay type: functional; in short: as §1
Phytophthora capsici [25] = assay: Inhibition of spore germination of Phytophthora capsici KACC 40157 at 25 to 100 ug/mL; assay type: functional, organism-based; conditions: TDE = time-dependent effect

Structure (SMILES): C=C(C)[C@@H]1Cc2cc3c(cc2O1)OC[C@@]1(O)c2ccc(O)cc2O[C@@H]31 [GLYCEOLLIN III]
- inhibition (INH) (Fusarium oxysporum [1]): 27.4%
- inhibition (Fusarium oxysporum [2]): Dose-dependent effect
- inhibition (INH) (Botrytis cinerea [3]): 22.1%
- inhibition (INH) (Fusarium oxysporum [4]): 40%
- inhibition (INH) (Sclerotinia sclerotiorum [5]): 61%
- inhibition at 500 µg/mL (Sclerotinia sclerotiorum [6]): 100%
- inhibition (Sclerotinia sclerotiorum [7]): Dose-dependent effect
- MIC (Botrytis cinerea [8]): 750 µg/mL (≈ 2220 µM)
- inhibition (Botrytis cinerea [9]): Dose-dependent effect
- MIC (Fusarium oxysporum [10]): 250 µg/mL (≈ 739 µM)
- inhibition at 25 µg/mL (Phytophthora capsici [11]): 50%
- inhibition at 100 µg/mL (Phytophthora capsici [12]): 100%
- inhibition (INH) (Phytophthora capsici [13]): 40.5%
- inhibition at 100 µg/mL (Phytophthora capsici [14]): 95%
- inhibition at 100 µg/mL (Phytophthora capsici [15]): 100%
- inhibition (INH) (Botrytis cinerea [16]): 10.9%
- inhibition at 250 µg/mL (Phytophthora capsici [17]): 100%
- inhibition (INH) (Botrytis cinerea [18]): 40%
- inhibition (INH) (Sclerotinia sclerotiorum [19]): 48.2%
- MIC (Sclerotinia sclerotiorum [20]): 50 µg/mL (≈ 148 µM)
- inhibition (INH) (Phytophthora capsici [21]): 37.5%
- inhibition (Phytophthora capsici [22]): Dose-dependent effect
- MIC (Phytophthora capsici [23]): 25 µg/mL (≈ 73.9 µM)
- inhibition (INH) (Fusarium oxysporum [24]): 40.1%
- inhibition (Phytophthora capsici [25]): tde

Structure (SMILES): CC1(C)C=Cc2cc3c(cc2O1)OC[C@@]1(O)c2ccc(O)cc2O[C@@H]31 [GLYCEOLLIN II]
- inhibition (INH) (Fusarium oxysporum [1]): 27.4%
- inhibition (Fusarium oxysporum [2]): Dose-dependent effect
- inhibition (INH) (Botrytis cinerea [3]): 22.1%
- inhibition (INH) (Fusarium oxysporum [4]): 40%
- inhibition (INH) (Sclerotinia sclerotiorum [5]): 61%
- inhibition at 500 µg/mL (Sclerotinia sclerotiorum [6]): 100%
- inhibition (Sclerotinia sclerotiorum [7]): Dose-dependent effect
- MIC (Botrytis cinerea [8]): 750 µg/mL (≈ 2220 µM)
- inhibition (Botrytis cinerea [9]): Dose-dependent effect
- MIC (Fusarium oxysporum [10]): 250 µg/mL (≈ 739 µM)
- inhibition at 25 µg/mL (Phytophthora capsici [11]): 50%
- inhibition at 100 µg/mL (Phytophthora capsici [12]): 100%
- inhibition (INH) (Phytophthora capsici [13]): 40.5%
- inhibition at 100 µg/mL (Phytophthora capsici [14]): 95%
- inhibition at 100 µg/mL (Phytophthora capsici [15]): 100%
- inhibition (INH) (Botrytis cinerea [16]): 10.9%
- inhibition at 250 µg/mL (Phytophthora capsici [17]): 100%
- inhibition (INH) (Botrytis cinerea [18]): 40%
- inhibition (INH) (Sclerotinia sclerotiorum [19]): 48.2%
- MIC (Sclerotinia sclerotiorum [20]): 50 µg/mL (≈ 148 µM)
- inhibition (INH) (Phytophthora capsici [21]): 37.5%
- inhibition (Phytophthora capsici [22]): Dose-dependent effect
- MIC (Phytophthora capsici [23]): 25 µg/mL (≈ 73.9 µM)
- inhibition (INH) (Fusarium oxysporum [24]): 40.1%
- inhibition (Phytophthora capsici [25]): tde

Structure (SMILES): CC1(C)C=Cc2c(ccc3c2OC[C@@]2(O)c4ccc(O)cc4O[C@@H]32)O1 [GLYCEOLLIN I]
- inhibition (INH) (Fusarium oxysporum [1]): 27.4%
- inhibition (Fusarium oxysporum [2]): Dose-dependent effect
- inhibition (INH) (Botrytis cinerea [3]): 22.1%
- inhibition (INH) (Fusarium oxysporum [4]): 40%
- inhibition (INH) (Sclerotinia sclerotiorum [5]): 61%
- inhibition at 500 µg/mL (Sclerotinia sclerotiorum [6]): 100%
- inhibition (Sclerotinia sclerotiorum [7]): Dose-dependent effect
- MIC (Botrytis cinerea [8]): 750 µg/mL (≈ 2220 µM)
- inhibition (Botrytis cinerea [9]): Dose-dependent effect
- MIC (Fusarium oxysporum [10]): 250 µg/mL (≈ 739 µM)
- inhibition at 25 µg/mL (Phytophthora capsici [11]): 50%
- inhibition at 100 µg/mL (Phytophthora capsici [12]): 100%
- inhibition (INH) (Phytophthora capsici [13]): 40.5%
- inhibition at 100 µg/mL (Phytophthora capsici [14]): 95%
- inhibition at 100 µg/mL (Phytophthora capsici [15]): 100%
- inhibition (INH) (Botrytis cinerea [16]): 10.9%
- inhibition at 250 µg/mL (Phytophthora capsici [17]): 100%
- inhibition (INH) (Botrytis cinerea [18]): 40%
- inhibition (INH) (Sclerotinia sclerotiorum [19]): 48.2%
- MIC (Sclerotinia sclerotiorum [20]): 50 µg/mL (≈ 148 µM)
- inhibition (INH) (Phytophthora capsici [21]): 37.5%
- inhibition (Phytophthora capsici [22]): Dose-dependent effect
- MIC (Phytophthora capsici [23]): 25 µg/mL (≈ 73.9 µM)
- inhibition (INH) (Fusarium oxysporum [24]): 40.1%
- inhibition (Phytophthora capsici [25]): tde
